High-throughput results deposited in PubChem BioAssay by several laboratories.
STAT1 blocker: STAT1 signaling inhibition. inhibition, % at 5.5 µM. NIH 3T3 STAT1-luciferase reporter, IFN-gamma, luminescence. 200,000 tested, 0.35% active;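 active = inhibition above a set limit, the mean inhibition across all tested compounds plus 3 SD, cut at about 34% in these data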;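 note: 0% = IFN-gamma with DMSO and 100% = IFN-gamma with 300 µM nifuroxazide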
STAT3 act-1: increases IL-6 driven STAT3 reporter signal; U3A cells, IL-6 STAT3-luciferase reporter, luminescence; 100% = signal with IL-6 EC80 alone; activation (% of control), % at 5.6 µM; 190,000 tested, 0.91% active; AID 871;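 active = activation above the screen-wide mean of compound activation plus 3 SD, cut at about 130% in these data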;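 note: 0% = background luminescence of wells with medium and substrate only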
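Material: human U3A cells carrying STAT3-luciferase construct. Measured by: reporter luminescence signal. Timing: compound 1 h, then IL-6 6 h at 37 °C.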
PPC-1+TRAIL kill: kills PPC-1 cancer cells in the presence of TRAIL. PPC-1 cells + TRAIL, ATPLite viability luminescence. 220,000 tested, 0.41% active. cell killing (% activity), % at 4 µM or 5 µM;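 active = cell killing above 50% in the first pass at 4 µM, then a duplicate retest at 5 µM averaging 50% or more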;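 note: plate controls were cells with TRAIL plus DMSO for no effect and medium-only wells lacking cells for full effect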
STAT3 blocker: reduces IL-6 driven STAT3 reporter signal; U3A cells, IL-6 STAT3-luciferase reporter, luminescence; host cell line lacks STAT1; inhibition, % at 5.5 µM; 190,000 tested, 0.89% active;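 active = inhibition above the mean inhibition across all screened compounds plus 3 SD, cut at about 44% in these data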;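 note: 0% = DMSO only wells and 100% = 100 µM nifuroxazide control wells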
TRAIL sens C8: caspase-8 TRAIL sensitization | NB7+C8 cells + TRAIL, ATPlite viability luminescence | inhibition (viability loss, TRAIL sensitization), % at 10 µM | 360,000 tested, 1% active;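 active = compounds causing at least 50% loss of cell viability in the single-dose screen, relative to plate controls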
STAT3 act-2: confirmation of STAT3 signaling activators | shares compounds with STAT3 act-1 | U3A STAT3-luciferase reporter, IL-6 potentiation, luminescence; U3A cells lack STAT1; 100 means same as IL-6 alone | potentiation (% of control), % at 5.7 µM | 1,200 tested, 64% active | AID 1267;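 active = percent activation of the STAT3 luciferase reporter above a set limit taken from the earlier primary screen, cut at about 130% in these data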;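 note: 0% = background signal of medium plus substrate and 100% = median of IL-6 with DMSO wells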
NFkB act 2: activates NF-kappaB, counter-screen to STAT3 activators; shares compounds with STAT3 act-1; human cells, NF-kappaB reporter activation; activation (% of control), % at 5.7 µM; 1,200 tested, 11% active; AID 1309; in the data active = activation above about 120%;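 note: reporter induced by TNF-alpha stimulation; 100% = median of stimulated DMSO wells and 0% = no signal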
STAT1 act: counter-screen for STAT3 activators: STAT1 activation; shares compounds with STAT3 act-1; NIH 3T3 STAT1-luciferase reporter, IFN-gamma, luminescence; activation (% of control), % at 5.7 µM; 1,200 tested, 13% active; AID 1318;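 active = activation above the solvent-only control well mean plus 3 SD, set per screening run, cut at about 120% in these data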;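 note: 100% = IFN-gamma with DMSO median signal so 100% means no change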
PPC1 cytotox: kills PPC-1 cells; PPC-1 viability, ATPlite luminescence, overnight; 1,200 tested, 50% active; cytotoxicity, % at 5 µM; shares compounds with PPC-1+TRAIL kill;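 active = reconfirmed compounds whose average cytotoxicity reaches 50% or more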;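 note: 0% = DMSO-treated cells and 100% = wells holding medium but no cells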
* hit, by the source's call; · = no result given. An excerpt weighted towards active compounds, which were near 1.8% of everything screened.

SMILES	STAT1 blocker	STAT3 act-1	PPC-1+TRAIL kill	STAT3 blocker	TRAIL sens C8	STAT3 act-2	NFkB act 2	STAT1 act	others
COc1ccc(-c2ccc(-c3nnc(-c4cc(OC)ccc4OC)o3)cc2)cc1	-1	138*	-1	-42	-5	84	105	103
COc1ccc(Nc2nc(C)cc(C)c2C#N)cc1	0	137*	22	-44	-19	150*	107	112
O=Cc1cc2ccccc2nc1SCc1ccc(Cl)cc1	-12	161*	-32	-65	4	130	101	102
Oc1ccccc1N=N/C(=N/Nc1ccccc1O)c1ccccc1	·	·	·	·	-12	·	·	·
O=C(NCCc1nc2ccccc2[nH]1)c1ccc(Br)o1	·	·	·	·	-10	·	·	·
C/C(=N\Nc1nc(-c2cc(C)ccc2C)cs1)c1cc2c(ccc3ccccc32)oc1=O	2	146*	10	-47	8	106	100	95
CCc1ccc(C(=O)COC(=O)c2cccc(N3C(=O)c4c(C)nc5ccccc5c4C3=O)c2)cc1	-7	83	72*	22	73*	·	·	·	PPC1 cytotox=72*
Cc1[nH]c2ccccc2c1Cc1nnc(SCC(N)=O)o1	11	153*	-3	-66	7	103	100	96
Cc1ccccc1-c1cc2c(nn1)-c1ccccc1C2=O	13	145*	38	-53	55*	141*	101	96	PPC1 cytotox=46
Cc1cccc(NS(=O)(=O)c2cc(C(=O)OCC(=O)Nc3cc(C)on3)ccc2C)c1	-2	147*	-10	-47	8	132	91	99
Cc1ccc(/C=N\Nc2nc3ccc(Cl)cc3[nH]2)o1	-40	95	7	12	9	·	·	·	PPC1 cytotox=10
CCCCn1c(N)c(N(CC(C)C)C(=O)c2ccc(Br)s2)c(=O)[nH]c1=O	·	·	·	·	8	·	·	·
O=C(Nc1c(Cl)cc(Cl)cc1-c1nc2ccccc2s1)c1ccc(Br)o1	11	139*	1	-52	2	115	101	71
Cc1cccc(C2c3[nH]c4ccccc4c3CCN2C(=O)c2nn(C)c(=O)c3ccccc23)n1 (stereo not given)	1	137*	2	-38	7	132	106	94
COc1ccccc1NC(=O)c1ccc(Br)o1	-3	95	9	9	-3	·	·	·
CCCCS(=O)(=O)Nc1ccc2cn[nH]c2c1	-2	143*	18	-47	10	139*	101	99
Nn1cnnc1N/N=C\c1ccc(-c2ccccc2[N+](=O)[O-])o1	-21	147*	5	-50	8	105	104	101
O=C(Cc1ccccc1)Nc1ncnc2c1C(c1ccccc1)c1c(ccc3ccccc13)O2 (stereo not given)	·	·	·	·	41	·	·	·
Nn1c(COc2ccccc2F)nnc1SCC(=O)NCC1CCCO1 (stereo not given)	·	·	·	·	-18	·	·	·
Cc1ccc(C(=O)c2oc3ccccc3c2N)cc1	-27	143*	14	-50	8	119	118	113
O/N=C/c1cccc[n+]1CCCCCC[n+]1ccccc1/C=N/O	·	·	·	·	3	·	·	·
Cc1c(C(=O)NCc2ccc([N+](=O)[O-])cc2)sc(=O)n1Cc1ccc2c(c1)OCO2	·	·	·	·	4	·	·	·
Cc1ccc2nc(SCc3nnc(-c4ccccc4Br)o3)[nH]c2c1	-1	140*	8	-45	-1	124	100	99
CC1(C)OC2CC3C4CCC5=CC(=O)C=CC5(C)C4(F)C(O)CC3(C)C2(C(=O)CO)O1 (stereo not given)	·	·	·	·	12	·	·	·
CC(=O)Nc1ccc(S(=O)(=O)NNC(=O)c2cc3c4ccccc4n(C)c3s2)cc1	4	139*	8	-37	-12	142*	106	111
SMILES	STAT1 blocker	STAT3 act-1	PPC-1+TRAIL kill	STAT3 blocker	TRAIL sens C8	STAT3 act-2	NFkB act 2	STAT1 act	others
CCCCC(=O)Nc1ccccc1Oc1ccccc1	-2	97	-6	7	-3	·	·	·	PPC1 cytotox=-14
Cc1cccc(NS(=O)(=O)c2ccc(C)c(C(=O)OCC(=O)Nc3cc(C)on3)c2)c1	8	140*	7	-43	14	140*	106	101	PPC1 cytotox=7
CC(C)Cn1c(SCC(=O)NCc2ccc(Cl)cc2)nnc1-c1cccc(S(=O)(=O)N2CCOCC2)c1	0	101	0	5	-1	·	·	·	PPC1 cytotox=1
O=C(O)c1cc(-c2c[nH]c3ccccc23)nc2ccc3ccccc3c12	11	142*	41	-49	46	163*	112	100
O=C(COC(=O)CC1CC2CCC1C2)Nc1ccccc1[N+](=O)[O-] (stereo not given)	·	·	·	·	3	·	·	·
Cc1ccc(CN2CCN(CC3CC4C=CC3C4)CC2)cc1 (stereo not given)	-1	105	0	-6	-10	·	·	·	PPC1 cytotox=7
Cc1ccc2c(CC(=O)NNC(=O)c3ccccc3O)coc2c1	·	·	·	·	12	·	·	·
c1ccc2c(-c3c[nH]c4ccccc34)c3ccccc3nc2c1	3	92	19	19	-5	·	·	·
CCCn1c(NC(=O)c2ccccc2)nc2ccccc21	-3	137*	10	-33	13	113	106	100	PPC1 cytotox=8
Cc1cc(Nc2ccccc2)n(-c2ccc(C(=O)O)cc2)n1	4	104	32	1	2	·	·	·
CC(=O)c1nn(-c2ccc(Cl)cc2)cc1C(=O)c1ccccc1	·	·	·	·	13	·	·	·
O=C(Cc1cccs1)Nc1ccc(Cl)cc1	2	124	3	-25	-6	·	·	·	PPC1 cytotox=2
O=C(NCCOc1ccccc1)c1ccccc1NC(=O)C1CCCO1 (stereo not given)	-9	140*	1	-40	3	138*	120	131*
O=C(Nc1ccc2c(c1)oc1ccccc12)C1CC1	-19	143*	11	-45	7	142*	131*	134*
COc1cccc(-c2nc(NC(C)(C)C)c3ccccc3n2)c1O	5	143*	11	-46	0	129	106	103
CC(C)OC(=O)c1cccnc1SCc1cc(=O)n2ccccc2n1	3	144*	-4	-48	10	127	105	104
Cc1ccc(OCCN(C)C(=O)C2CCC(=O)N(CCCN3CCCC3=O)C2)cc1 (stereo not given)	·	·	·	·	-2	·	·	·
C/C(=N\Nc1nc(-c2cc(C)ccc2C)cs1)c1cc2ccccc2oc1=O	9	99	0	-1	10	·	·	·
COC(=O)CNC(=O)COC(=O)/C=C/c1ccccc1[N+](=O)[O-]	22	144*	14	-35	0	140*	103	76
O=C1[C@H]2[C@@H](c3ccc(Cl)cc3)N3C(=O)N(c4cccc(Cl)c4)C(=O)[C@@]3(Cc3ccccc3)[C@H]2C(=O)N1C1CCCCC1	·	·	·	·	15	·	·	·
Cc1ccc(C(=O)NCC(=O)NCc2ccc(Cl)cc2)s1	·	·	·	·	-8	·	·	·
CCC(=O)Nc1nc2ccc3sc(C)nc3c2s1	-79	116	18	-14	8	·	·	·
O=[N+]([O-])c1ccc(N/N=C/c2ccc(O)c(O)c2O)c(S(=O)(=O)N2CCOCC2)c1	13	98	4	7	14	·	·	·	PPC1 cytotox=8
